Reference: article PMC5672925 (British Journal of Cancer, 2017)
Entries after “also recorded” stand apart in the source; their conditions may differ.

How the values were obtained:
[1] = test system: patients with relapsed/refractory MM; experiment: Phase I dose escalation; assay type: in vivo, human; details: days 1, 4, 8, 11 every 3 weeks, up to KW-2478 175 mg m^−2 plus BTZ 1.3 mg m^−2
Outline: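 DLT window was cycle 1, graded by CTCAE v4.0. DLT was related non-haematologic grade ≥3 toxicity (controllable GI events excepted) or grade 4 haematologic toxicity (neutropenia ≤5 days excepted).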

[2] = test system: patients with relapsed/refractory MM; experiment: Safety: treatment-related adverse events; assay type: in vivo, human
Outline: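 Safety population was all patients receiving ≥1 dose. AEs were graded by CTCAE v4.0; treatment-related meant possibly, probably or definitely drug-related per investigator. Vital signs, vision, peripheral neuropathy, haematology and chemistry were checked at screening, on days 1, 4, 8, 11 and 16–18 of each cycle, at end of treatment and at 30-day follow-up. Phase I screening included slit-lamp retinal examination.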

[3] = test system: relapsed/refractory multiple myeloma; assay type: in vivo, human; details: comparison with historical single-agent BTZ
Outline: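 Response graded by IMWG criteria, with minimal response added per ASH-FDA panel. Assessed in evaluable phase II patients plus phase I patients at RP2D (KW-2478 175 mg m−2 i.v. over 1 h, 30 min after BTZ 1.3 mg m−2 bolus, days 1, 4, 8, 11 of 21-day cycles). Duration of response ran from first CR/PR/MR to PD or death. PFS ran from treatment day 1 to PD or death. Both by Kaplan–Meier.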

[4] = Plasma pharmacokinetics of KW-2478 in phase I, cycle 1; assay type: in vivo, human
[5] = test system: patients with advanced, relapsed/refractory B-cell malignancies (predominantly with MM); details: ref Yong et al, 2016, cited from earlier work
MM models = details: cited from earlier work
[6] = test system: relapsed and/or refractory MM; details: ref Richardson et al, cited from earlier work
[7] = large-scale phase III trials, 2005, Orlowski et al, 2007

## CCc1c(O)cc(O)c(C(=O)c2ccc(OCCN3CCOCC3)c(OC)c2)c1CC(=O)N(CCOC)CCOC [KW-2478]
[1]
  Maximum tolerated dose (MTD): not reached
[2]; in combination with BTZ
  Ocular safety: did not raise any ocular safety concerns
[2]; in vivo
  Effect on toxicity of BTZ in the combination regimen: did not enhance the toxicity of BTZ
[3]
  Contribution of KW-2478 to the efficacy of BTZ alone: insufficient evidence that KW-2478 added to the efficacy of BTZ alone
[4]; 130 mg m^−2 dose
  Mean CL, range: 25.9 to 33.3 L/h
[4]; 175 mg m^−2 dose
  Mean CL, range: 32.2 to 62.0 L/h
[4]; co-administered BTZ 1 vs 1.3 mg m^−2
  Effect of increase in BTZ dose on KW-2478 pharmacokinetics: did not affect
[4]; day 11 vs day 1, cycle 1
  Accumulation: Accumulation did not occur
[5]
  Single-agent clinical activity: modest single-agent activity; also recorded: preliminary signs of clinical activity were seen
[5]; single agent
  Tolerability: well tolerated
MM models; KW-2478 alone, ref Nakashima et al, 2010
  Antitumour activity: exhibits antitumour activity
MM models; ref Juliger et al, 2008
  Antitumour activity in MM cells in the presence of bone marrow stromal cells: retained

## CC(C)C[C@H](NC(=O)[C@H](Cc1ccccc1)NC(=O)c1cnccn1)B(O)O [BTZ, bortezomib]
[6]; SUMMIT trial, 2006
  ORR, BTZ alone (reference): 35%
[6]; [7]
  Median PFS, single-agent BTZ: ~6 months
  ORR, single-agent BTZ: ~40%
